Test results: ChEMBL document CHEMBL4406830, “Galloyl esters of trans-stilbenes are inhibitors of FASN with anticancer activity on non-small cell lung cancer cells” (Eur J Med Chem, 2019)
Activity calls are given as the source filed them. The calls are words filed in the database; no cut-off is given here.

Tests used:
[1] = molecular target: Fatty acid synthase (Homo sapiens) (UniProt P49327); assay: Inhibition of FASN in human NCI-H1703 cells expressing FASN assessed as disruption of AKT/FASN positive feedback loop by measuring decrease in FASN expression after 48 hrs by Western immunoblot assay; format: cell-based
Method in brief: (§1)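 PC-9 or H1703 cells were seeded at 8 × 10^5 per 100 mm dish and treated for 48 h at 1 or 5 µM (or 5, 50 and 100 µM). RIPA lysates were BCA-quantified and run on 8% SDS-PAGE, then transferred to PVDF. Blots were probed for FASN, AKT, phospho-AKT S473 and GAPDH and detected by ECL. Bands were quantified by densitometry and normalised to vehicle control.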

NCI-H1650 = assay: Antiproliferative activity against human NCI-H1650 cells expressing FASN assessed as reduction in cell viability after 72 hrs by MTS assay; format: functional, cell-based; conditions: NCI-H1650, 72 h
Method in brief: (§2)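 ATCC-sourced cells. H1299, H1650, H1703 and PC-9 were grown in RPMI 1640 with 10% FBS. A549 was grown in high-glucose DMEM with 10% FBS and 1 mM pyruvate. SAEC was grown in BEGM. Cells were seeded at 3 × 10^3 per well (H1650 3.5 × 10^3) and left to attach overnight. Serial dilutions from DMSO stocks were added, 0.1% DMSO final, for 72 h at 37 °C, 5% CO2. Medium was replaced, MTS added, and A490 read after 2 h. IC50 was taken from % viability versus log concentration, 3 experiments.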

[2] = molecular target: Fatty acid synthase (Homo sapiens) (UniProt P49327); assay: Inhibition of FASN in human NCI-H1703 cells expressing FASN assessed as disruption of AKT/FASN positive feedback loop by measuring decrease in FASN expression at 1 uM after 48 hrs in presence of exogenous lipid concentrate by Western immunoblot based densitometric assay relative to control; format: cell-based
Method in brief: (§3)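 PC-9 (2 µM) or H1703 (1 µM) cells were treated with compound, with or without lipid concentrate (1% v/v per figure legend), for 48 h. Cells were lysed in RIPA buffer and lysates run on SDS-PAGE western blots for FASN, AKT, phospho-AKT S473 and GAPDH. Bands were quantified by densitometry and normalised to untreated control.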

[3] = Selectivity index, ratio of IC50 for human SAE cells lacking FASN expression to IC50 for human A549 cells expressing FASN
Method in brief: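 The ratio IC50(SAEC)/IC50(NSCLC line) was calculated from 72 h MTS viability IC50 values.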

[4] = Selectivity index, ratio of IC50 for human SAE cells lacking FASN expression to IC50 for human PC9 cells harboring FASN expression and EGFR delE746-A750 mutant
Method in brief: (§4)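 Index is the SAEC IC50 divided by the IC50 in the FASN-expressing NSCLC line. IC50s came from MTS viability after 72 h exposure at 37 °C, 5% CO2, DMSO 0.1% v/v. Absorbance was read at 490 nm after 2 h. The fit was % viability against log concentration, with 4 technical repeats and 3 independent experiments. NSCLC lines were grown in RPMI/10% FBS; SAEC in BEGM.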

[5] = molecular target: Fatty acid synthase (Homo sapiens) (UniProt P49327); assay: Inhibition of FASN in human NCI-H1703 cells expressing FASN assessed as disruption of AKT/FASN positive feedback loop by measuring decrease in AKT expression at 1 uM after 48 hrs by Western immunoblot based densitometric assay relative to control; format: cell-based; method in brief: as §1
[6] = molecular target: Fatty acid synthase (Homo sapiens) (UniProt P49327); assay: Inhibition of FASN in human NCI-H1703 cells expressing FASN assessed as disruption of AKT/FASN positive feedback loop by measuring decrease in FASN expression at 5 uM after 48 hrs by Western immunoblot based densitometric assay relative to control; format: cell-based; method in brief: as §1
NCI-H1703 = assay: Antiproliferative activity against human NCI-H1703 cells expressing FASN assessed as reduction in cell viability after 72 hrs by MTS assay; format: functional, cell-based; conditions: NCI-H1703, 72 h; method in brief: as §2
[7] = molecular target: Fatty acid synthase (Homo sapiens) (UniProt P49327); assay: Inhibition of FASN in human NCI-H1703 cells expressing FASN assessed as disruption of AKT/FASN positive feedback loop by measuring decrease in FASN expression at 1 uM after 48 hrs by Western immunoblot based densitometric assay relative to control; format: cell-based; method in brief: as §1
NCI-H1299 = assay: Antiproliferative activity against human NCI-H1299 cells expressing FASN assessed as reduction in cell viability after 72 hrs by MTS assay; format: functional, cell-based; conditions: NCI-H1299, 72 h; method in brief: as §2
A549 = assay: Antiproliferative activity against human A549 cells expressing FASN assessed as reduction in cell viability after 72 hrs by MTS assay; format: functional, cell-based; conditions: A549, 72 h; method in brief: as §2
[8] = molecular target: Fatty acid synthase (Homo sapiens) (UniProt P49327); assay: Inhibition of FASN in human NCI-H1703 cells expressing FASN assessed as disruption of AKT/FASN positive feedback loop by measuring decrease in phosphorylated AKT expression at 5 uM after 48 hrs by Western immunoblot based densitometric assay relative to control; format: cell-based; method in brief: as §1
[9] = molecular target: Fatty acid synthase (Homo sapiens) (UniProt P49327); assay: Inhibition of FASN in human NCI-H1703 cells expressing FASN assessed as disruption of AKT/FASN positive feedback loop by measuring decrease in phosphorylated AKT expression at 1 uM after 48 hrs by Western immunoblot based densitometric assay relative to control; format: cell-based; method in brief: as §1
[10] = molecular target: Fatty acid synthase (Homo sapiens) (UniProt P49327); assay: Inhibition of FASN in human PC9 cells harboring FASN expression and EGFR delE746-A750 mutant assessed as disruption of AKT/FASN positive feedback loop by measuring FASN expression at 2 uM after 48 hrs in presence of exogenous lipid concentrate by Western immunoblot based densitometric assay relative to control; format: cell-based; method in brief: as §3
PC-9 [11] = assay: Induction of apoptosis in human PC9 cells harboring FASN expression and EGFR delE746-A750 mutant assessed as increase in late apoptotic cells at 5 uM after 72 hrs by Annexin-V FITC/PI staining-based flow cytometry; format: functional, cell-based
[12] = Selectivity index, ratio of IC50 for human SAE cells lacking FASN expression to IC50 for human NCI-H1703 cells expressing FASN; method in brief: as §4
PC-9 [13] = assay: Antiproliferative activity against human PC9 cells harboring FASN expression and EGFR delE746-A750 mutant assessed as cell viability at 2 uM after 72 hrs in presence of exogenous lipid concentrate by MTS assay; format: functional, cell-based
Method in brief: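 Cells were treated as in the MTS viability assay. After 6 h, chemically defined lipid concentrate was added to 2% v/v final. Incubation continued for a further 72 h, then viability was read by MTS at 490 nm. Cells were treated at 2 µM (PC-9) or 1 µM (H1703). Mean ± SD, n = 3, compared with compound alone.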

[14] = molecular target: Fatty acid synthase (Homo sapiens) (UniProt P49327); assay: Inhibition of FASN in human NCI-H1703 cells expressing FASN assessed as disruption of AKT/FASN positive feedback loop by measuring decrease in ratio of phosphoAKT/AKT expression at 1 uM after 48 hrs by Western immunoblot based densitometric assay relative to control; format: cell-based; method in brief: as §1
[15] = molecular target: Fatty acid synthase (Homo sapiens) (UniProt P49327); assay: Inhibition of FASN in human PC9 cells harboring FASN expression and EGFR delE746-A750 mutant assessed as disruption of AKT/FASN positive feedback loop by measuring decrease in ratio of phosphoAKT/AKT expression at 2 uM after 48 hrs by Western immunoblot based densitometric assay relative to control; format: cell-based; method in brief: as §3

Fatty acid synthase (Homo sapiens), sequence (P49327 whole entry, looked up): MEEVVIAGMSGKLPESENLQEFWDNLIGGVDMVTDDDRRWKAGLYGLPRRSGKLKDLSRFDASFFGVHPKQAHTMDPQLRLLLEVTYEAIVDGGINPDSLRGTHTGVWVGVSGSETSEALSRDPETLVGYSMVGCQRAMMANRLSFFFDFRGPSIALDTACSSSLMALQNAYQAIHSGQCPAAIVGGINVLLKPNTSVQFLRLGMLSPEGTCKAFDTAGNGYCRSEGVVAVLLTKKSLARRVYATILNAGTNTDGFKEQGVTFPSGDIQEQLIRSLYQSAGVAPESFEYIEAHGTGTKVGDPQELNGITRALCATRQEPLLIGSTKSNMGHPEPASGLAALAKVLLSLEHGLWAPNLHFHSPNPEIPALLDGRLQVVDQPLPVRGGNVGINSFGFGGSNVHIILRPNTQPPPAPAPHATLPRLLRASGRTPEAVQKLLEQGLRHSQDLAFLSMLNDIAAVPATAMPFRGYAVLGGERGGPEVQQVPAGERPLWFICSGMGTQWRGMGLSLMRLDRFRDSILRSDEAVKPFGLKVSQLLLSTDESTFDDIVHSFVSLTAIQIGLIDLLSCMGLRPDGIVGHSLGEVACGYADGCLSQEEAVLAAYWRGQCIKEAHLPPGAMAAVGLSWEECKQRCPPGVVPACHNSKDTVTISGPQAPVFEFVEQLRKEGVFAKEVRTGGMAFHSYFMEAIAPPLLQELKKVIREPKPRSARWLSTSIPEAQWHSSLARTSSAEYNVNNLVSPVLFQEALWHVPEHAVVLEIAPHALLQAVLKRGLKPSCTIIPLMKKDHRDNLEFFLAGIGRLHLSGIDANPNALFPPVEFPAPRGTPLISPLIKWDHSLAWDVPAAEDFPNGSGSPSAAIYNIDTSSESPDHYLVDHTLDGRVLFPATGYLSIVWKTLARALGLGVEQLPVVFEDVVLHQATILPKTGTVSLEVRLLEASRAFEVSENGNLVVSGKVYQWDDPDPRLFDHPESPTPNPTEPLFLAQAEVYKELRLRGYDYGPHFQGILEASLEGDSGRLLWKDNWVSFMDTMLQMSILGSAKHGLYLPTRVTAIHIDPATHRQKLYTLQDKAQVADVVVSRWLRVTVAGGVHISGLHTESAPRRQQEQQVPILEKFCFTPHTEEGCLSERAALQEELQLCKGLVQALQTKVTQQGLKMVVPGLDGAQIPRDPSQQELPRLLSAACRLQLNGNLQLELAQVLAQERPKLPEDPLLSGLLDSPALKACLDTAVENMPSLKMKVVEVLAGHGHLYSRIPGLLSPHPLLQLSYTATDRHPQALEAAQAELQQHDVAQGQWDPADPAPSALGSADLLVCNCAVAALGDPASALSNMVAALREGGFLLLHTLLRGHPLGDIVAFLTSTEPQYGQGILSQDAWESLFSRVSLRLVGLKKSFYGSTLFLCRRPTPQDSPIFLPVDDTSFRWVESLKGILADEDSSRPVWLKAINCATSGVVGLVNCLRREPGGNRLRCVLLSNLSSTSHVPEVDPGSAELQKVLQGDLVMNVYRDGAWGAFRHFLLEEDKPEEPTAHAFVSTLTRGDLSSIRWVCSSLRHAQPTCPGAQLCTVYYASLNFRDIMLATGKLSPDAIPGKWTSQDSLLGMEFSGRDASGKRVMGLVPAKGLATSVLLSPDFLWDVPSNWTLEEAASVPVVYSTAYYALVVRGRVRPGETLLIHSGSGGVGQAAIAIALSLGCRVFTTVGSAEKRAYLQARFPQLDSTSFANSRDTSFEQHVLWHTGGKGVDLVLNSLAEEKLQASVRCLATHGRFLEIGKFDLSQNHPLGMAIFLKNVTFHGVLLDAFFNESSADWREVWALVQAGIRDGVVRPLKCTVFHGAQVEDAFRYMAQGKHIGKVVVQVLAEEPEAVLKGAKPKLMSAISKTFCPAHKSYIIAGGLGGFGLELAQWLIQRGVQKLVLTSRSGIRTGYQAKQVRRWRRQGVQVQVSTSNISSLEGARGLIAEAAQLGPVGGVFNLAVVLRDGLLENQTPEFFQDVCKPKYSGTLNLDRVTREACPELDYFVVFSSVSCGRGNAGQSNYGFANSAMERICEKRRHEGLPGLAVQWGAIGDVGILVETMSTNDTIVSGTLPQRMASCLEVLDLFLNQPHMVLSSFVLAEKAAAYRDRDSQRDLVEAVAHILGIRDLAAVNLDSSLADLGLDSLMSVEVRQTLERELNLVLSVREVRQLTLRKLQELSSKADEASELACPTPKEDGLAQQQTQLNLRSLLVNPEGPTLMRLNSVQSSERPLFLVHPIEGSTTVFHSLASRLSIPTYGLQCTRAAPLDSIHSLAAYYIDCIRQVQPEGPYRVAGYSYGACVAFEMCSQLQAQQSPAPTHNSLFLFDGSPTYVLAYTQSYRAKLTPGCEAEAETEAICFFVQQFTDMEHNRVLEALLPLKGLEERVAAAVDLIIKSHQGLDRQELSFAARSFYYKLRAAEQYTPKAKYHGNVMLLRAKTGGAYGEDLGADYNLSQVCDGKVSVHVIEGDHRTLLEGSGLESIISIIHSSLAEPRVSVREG

| inhibition [1] | IC50 (NCI-H1650) [µM] | Ratio [2] | Ratio [5] | Ratio [6] | IC50 (NCI-H1703) [nM] | Ratio [7] | IC50 (NCI-H1299) [µM] | IC50 (A549) [nM] | Ratio [8] | Ratio [9] | Ratio [10] | Ratio [14] | Ratio [15] | SMILES | Ratio IC50 [3] | Ratio IC50 [4] | Activity (PC-9 [11]) | Ratio IC50 [12] | inhibition (PC-9 [13]) |
| --- | --- | --- | --- | --- | --- | --- | --- | --- | --- | --- | --- | --- | --- | --- | --- | --- | --- | --- | --- |
| Dose-dependent effect | 2.5 | 0.74 | 0.34 | 0.04 | 970 | 0.11 to 0.24 | 3.3 | 2100 | 0.001 | 0.09 | 0.55 | 0.04 | 0.13 | O=C(Oc1ccc(/C=C/c2ccc(OC(=O)c3cc(O)c(O)c(O)c3)cc2)cc1)c1cc(O)c(O)c(O)c1 | 2.4 | 2.2 | Active | 5.2 | inactive |
| Dose-dependent effect | 12.7 | 1.64 | 0.52 | 0.08 | 1280 | 0.38 to 0.39 | 3.1 | 2300 | 0.04 | 0.57 | 0.62 | 0.16 | 0.12 | O=C(Oc1ccc(/C=C/c2cccc(OC(=O)c3cc(O)c(O)c(O)c3)c2)cc1)c1cc(O)c(O)c(O)c1 | 3 | 1.4 | Active | 5.3 | inactive |
